Consider three compounds from PMC2913441 (Chemical biology & drug design, 2010).

What all share (assay type): binding
Experiment [1] deals with T1, Mdm2 (Homo sapiens, UniProt Q00987). Put plainly: Interaction with Mdm2. Particulars: result in words; assay not stated.
Target sequence in this assay (Q00987 whole entry): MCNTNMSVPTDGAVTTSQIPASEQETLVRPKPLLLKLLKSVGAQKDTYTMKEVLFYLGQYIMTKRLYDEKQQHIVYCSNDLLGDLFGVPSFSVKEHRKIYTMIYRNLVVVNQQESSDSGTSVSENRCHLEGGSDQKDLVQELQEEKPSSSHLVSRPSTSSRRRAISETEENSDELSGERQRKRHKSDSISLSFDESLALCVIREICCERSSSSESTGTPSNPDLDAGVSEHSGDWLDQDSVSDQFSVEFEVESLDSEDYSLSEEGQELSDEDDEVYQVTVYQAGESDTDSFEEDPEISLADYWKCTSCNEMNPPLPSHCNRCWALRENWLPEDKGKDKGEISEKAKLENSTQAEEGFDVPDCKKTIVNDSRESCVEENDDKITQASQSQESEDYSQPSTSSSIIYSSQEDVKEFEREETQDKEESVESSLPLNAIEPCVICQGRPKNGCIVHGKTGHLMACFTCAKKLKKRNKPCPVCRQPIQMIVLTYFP
The target of experiment [2] is Mdm2/p53 complex (Homo sapiens, UniProt Q00987). Put plainly: NMR-based antagonist induced dissociation assay. The conditions noted are these: read-out: dissociation constant (Kd) of the compound-Mdm2 interaction; AIDA-NMR; 14 μM Mdm2/p53 complex mixed with compound in 1:1 molar ratio. In a few lines:
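Variant of antagonist-induced dissociation NMR (SEI-AIDA). The preformed Mdm2/p53 complex (14 μM) is mixed with the test compound at a 1:1 molar ratio. The amount of p53 released from the complex is estimated from the 1D spectrum. The Kd of the Mdm2–compound interaction is then calculated from the released fraction.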

Experiment [3] has as its target T1, Mdm2. Put plainly: Fluorescence polarization. The conditions noted are these: read-out: inhibition constant (Ki) of Mdm2; FP assay, competition with p53-like peptide. An outline of the steps: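 Competitive fluorescence polarization assay: a fluorescent p53-like peptide is bound to recombinant Mdm2 and displaced by the test compound across a range of concentrations, giving dose–response curves. The binding constant and inhibition curves were fitted to derive Ki.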
Target sequence in this assay (Q00987 1-118): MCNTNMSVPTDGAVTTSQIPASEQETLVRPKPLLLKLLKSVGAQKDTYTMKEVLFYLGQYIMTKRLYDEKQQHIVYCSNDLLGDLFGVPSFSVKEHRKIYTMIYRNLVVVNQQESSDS
On the technique in general: In fluorescence polarisation assays a small probe gives low polarisation when free and higher when bound to something large.

Mdm2/p53 complex, sequence (Q00987 1-118, one chain of several): as the sequence (Q00987 1-118) above

Regarding `Cc1cc(C)c(NC(=O)C2C(=O)Nc3sc4c(c3C(=O)N2Cc2ccc(Cl)cc2)CCCC4)c(C)c1` (centres unmarked) [5a-6, 3,4,6,7,8,9-Hexahydro-3-(N-mesityl)-carboxamide-4-(4-chlorobenzyl)-1H-benzothieno-[2,3-e]-1,4-diazepine-2,5-dione], the “interaction with Mdm2” value in experiment [1] is recorded as “weak interaction”.
As usually defined, the Kd is the free concentration of one partner at which half of the binding sites on the other are occupied at equilibrium, for simple one-to-one binding. By Ki is commonly meant a dissociation constant, usually derived from enzyme kinetics or from competition with a known ligand. Consider `O=C(NCc1ccccc1)C1C(=O)Nc2sc3c(c2C(=O)N1Cc1ccc(Cl)cc1)CCCC3` (centres unmarked) [5a-7, 3,4,6,7,8,9-Hexahydro-3-(N-benzyl)-carboxamide-4-(4-chlorobenzyl)-1H-benzothieno-[2,3-e]-1,4-diazepine-2,5-dione], for which the Kd in experiment [2] amounted to 30 ± 20 µM. Moreover, the Ki in experiment [3] came out at 40 µM.
In the case of `O=C(NCc1ccc(Cl)c(Cl)c1)C1C(=O)Nc2sc3c(c2C(=O)N1Cc1ccc(Cl)cc1)CCCC3` (centres unmarked) [5a-8, 3,4,6,7,8,9-Hexahydro-3-(N-3,4-dichlorobenzyl)-carboxamide-4-(4-chlorobenzyl)-1H-benzothieno-[2,3-e]-1,4-diazepine-2,5-dione], the Kd in experiment [2] was 10 ± 6 µM. Besides, in experiment [3], the Ki turned out to be 45 µM.
